ChEMBL document CHEMBL2407081, “Discovery of potent, isoform-selective inhibitors of histone deacetylase containing chiral heterocyclic capping groups and a N-(2-aminophenyl)benzamide binding unit” (J Med Chem, 2013)
≈ marks a conversion by molar mass, not a printed value. Calls of active or inactive are those of the source. The rule behind the calls is not given here.

Experiments:
HeLa = assay: Induction of apoptosis in human HeLa cells assessed as PARP cleavage at 1 to 10 uM after 24 hrs by Western blot analysis; format: functional, cell-based
[1] = molecular target: Histone deacetylase 3/NCoR1 (Homo sapiens) (UniProt O15379+O75376); assay: Inhibition of recombinant HDAC3-NCoR1 (unknown origin) assessed as slow tight binding at 0.02 to 20 uM; format: protein-complex assay
MCF7 = assay: Cytotoxicity against human MCF7 cells assessed as growth inhibition by measuring cellular ATP level after 72 hrs by cell-titer glo assay; format: functional, cell-based; details: MCF7, 72 h
Histone deacetylase 2 = Histone deacetylase 2 (Homo sapiens, UniProt Q92769); assay: Inhibition of recombinant His-tagged HDAC2 (1 to 488) (unknown origin) using MAL as substrate incubated for 3 hrs prior to substrate addition measured after 60 mins by fluorescence plate reader analysis
Sequence of Histone deacetylase 2 (Q92769 whole entry): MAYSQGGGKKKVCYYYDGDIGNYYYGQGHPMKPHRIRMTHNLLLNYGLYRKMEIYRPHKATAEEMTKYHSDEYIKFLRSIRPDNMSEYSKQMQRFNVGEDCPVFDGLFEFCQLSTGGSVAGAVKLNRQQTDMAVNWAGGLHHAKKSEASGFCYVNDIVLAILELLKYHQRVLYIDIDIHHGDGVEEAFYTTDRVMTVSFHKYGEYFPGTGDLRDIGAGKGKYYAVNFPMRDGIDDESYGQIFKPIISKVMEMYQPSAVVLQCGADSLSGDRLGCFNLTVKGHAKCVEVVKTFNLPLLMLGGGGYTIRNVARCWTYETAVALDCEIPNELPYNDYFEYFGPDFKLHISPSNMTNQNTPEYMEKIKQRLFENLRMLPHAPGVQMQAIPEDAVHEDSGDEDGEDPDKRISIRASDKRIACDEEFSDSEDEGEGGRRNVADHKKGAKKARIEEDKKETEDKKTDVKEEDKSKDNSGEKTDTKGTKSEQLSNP

Jurkat [2] = assay: Cell cycle arrest in human Jurkat cells assessed as accumulation at S phase at 10 uM after 24 hrs by FITC/propidium iodide staining-based FACS flow cytometric analysis (reference value: 15.3%); format: functional
Outline: (§1)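 HeLa and Jurkat human cells were cultured for 24 h with compound at two concentrations. The control was an equal volume of the DMSO diluent. Cellular DNA and protein content were then measured by flow cytometry, and the percentage of cells in sub-G1, G0/G1, S and G2/M was read out.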

Jurkat [3] = assay: Cell cycle arrest in human Jurkat cells assessed as accumulation at G2/M phase at 1 uM after 24 hrs by FITC/propidium iodide staining-based FACS flow cytometric analysis (reference value: 14.4%); format: functional; outline: as §1
[4] = Permeability of the compound by PAMPA; format: ADME; details: read-out: permeability
Jurkat [5] = assay: Cell cycle arrest in human Jurkat cells assessed as accumulation at G0/G1 phase at 10 uM after 24 hrs by FITC/propidium iodide staining-based FACS flow cytometric analysis (reference value: 69.5%); format: functional; outline: as §1
Histone deacetylase 1 = Histone deacetylase 1 (Homo sapiens, UniProt Q13547); assay: Inhibition of recombinant C-terminal FLAG-tagged HDAC1 (unknown origin) expressed in Escherichia coli BL21 using MAL as substrate incubated for 1 hr prior to substrate addition measured after 60 mins by fluorescence plate reader analysis
Sequence of Histone deacetylase 1 (Q13547 whole entry): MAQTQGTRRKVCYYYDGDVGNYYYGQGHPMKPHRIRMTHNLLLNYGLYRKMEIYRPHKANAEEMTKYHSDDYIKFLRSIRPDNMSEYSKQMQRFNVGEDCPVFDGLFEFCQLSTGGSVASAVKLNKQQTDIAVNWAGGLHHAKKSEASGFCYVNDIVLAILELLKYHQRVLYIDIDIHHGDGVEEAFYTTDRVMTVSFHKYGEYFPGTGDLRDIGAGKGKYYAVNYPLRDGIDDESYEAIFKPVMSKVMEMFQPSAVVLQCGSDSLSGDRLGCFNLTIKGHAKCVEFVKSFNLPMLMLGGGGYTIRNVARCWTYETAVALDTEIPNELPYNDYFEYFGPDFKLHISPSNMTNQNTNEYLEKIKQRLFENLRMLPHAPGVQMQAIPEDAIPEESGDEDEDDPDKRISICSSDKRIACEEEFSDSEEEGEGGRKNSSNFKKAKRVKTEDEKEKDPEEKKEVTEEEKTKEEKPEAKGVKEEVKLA

[6] = Lipophilicity, log D of the compound at pH 7.4; format: physicochemical; details: buffer
DU-145 = assay: Cytotoxicity against human DU145 cells assessed as growth inhibition by measuring cellular ATP level after 72 hrs by cell-titer glo assay; format: functional, cell-based; details: DU-145, 72 h
Cytochrome P450 2C9 = Cytochrome P450 2C9 (Homo sapiens, UniProt P11712); assay: Inhibition of CYP2C9 (unknown origin); format: ADME
Sequence of Cytochrome P450 2C9 (P11712 whole entry): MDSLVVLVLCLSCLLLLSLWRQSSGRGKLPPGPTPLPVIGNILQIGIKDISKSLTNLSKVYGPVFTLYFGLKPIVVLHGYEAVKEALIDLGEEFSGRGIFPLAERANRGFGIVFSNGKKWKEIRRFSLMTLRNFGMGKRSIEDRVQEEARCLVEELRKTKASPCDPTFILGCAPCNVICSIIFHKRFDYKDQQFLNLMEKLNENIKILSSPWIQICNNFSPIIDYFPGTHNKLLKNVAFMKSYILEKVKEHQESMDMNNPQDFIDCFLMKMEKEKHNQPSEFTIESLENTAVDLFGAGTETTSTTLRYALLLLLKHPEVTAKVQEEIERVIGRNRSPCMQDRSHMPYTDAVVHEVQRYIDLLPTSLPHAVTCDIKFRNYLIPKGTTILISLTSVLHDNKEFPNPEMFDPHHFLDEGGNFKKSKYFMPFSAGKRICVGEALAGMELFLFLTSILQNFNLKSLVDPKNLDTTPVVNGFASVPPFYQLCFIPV

Cytochrome P450 2C19 = Cytochrome P450 2C19 (Homo sapiens, UniProt P33261); assay: Inhibition of CYP2C19 (unknown origin); format: ADME
[7] = molecular target: Histone deacetylase 3/NCoR1 (Homo sapiens, UniProt O15379); assay: Inhibition of recombinant HDAC3-NCoR1 (unknown origin) using MAL as substrate incubated for 3 hrs prior to substrate addition measured after 60 mins by fluorescence plate reader analysis; format: protein-complex assay
Sequence of Histone deacetylase 3/NCoR1 (O15379 whole entry): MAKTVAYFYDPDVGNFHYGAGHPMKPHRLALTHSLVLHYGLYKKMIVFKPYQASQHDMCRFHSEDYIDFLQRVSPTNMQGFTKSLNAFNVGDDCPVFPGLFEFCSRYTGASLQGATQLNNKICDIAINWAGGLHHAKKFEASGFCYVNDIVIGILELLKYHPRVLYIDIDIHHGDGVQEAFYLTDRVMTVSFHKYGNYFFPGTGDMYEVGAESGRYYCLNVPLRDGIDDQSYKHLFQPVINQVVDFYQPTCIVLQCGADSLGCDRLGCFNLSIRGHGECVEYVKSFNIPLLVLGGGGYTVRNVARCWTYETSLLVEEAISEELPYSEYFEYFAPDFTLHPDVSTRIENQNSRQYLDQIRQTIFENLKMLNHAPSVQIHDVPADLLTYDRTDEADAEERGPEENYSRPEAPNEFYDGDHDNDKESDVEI
Sequence of Histone deacetylase 3/NCoR1 (O75376 whole entry, further chain): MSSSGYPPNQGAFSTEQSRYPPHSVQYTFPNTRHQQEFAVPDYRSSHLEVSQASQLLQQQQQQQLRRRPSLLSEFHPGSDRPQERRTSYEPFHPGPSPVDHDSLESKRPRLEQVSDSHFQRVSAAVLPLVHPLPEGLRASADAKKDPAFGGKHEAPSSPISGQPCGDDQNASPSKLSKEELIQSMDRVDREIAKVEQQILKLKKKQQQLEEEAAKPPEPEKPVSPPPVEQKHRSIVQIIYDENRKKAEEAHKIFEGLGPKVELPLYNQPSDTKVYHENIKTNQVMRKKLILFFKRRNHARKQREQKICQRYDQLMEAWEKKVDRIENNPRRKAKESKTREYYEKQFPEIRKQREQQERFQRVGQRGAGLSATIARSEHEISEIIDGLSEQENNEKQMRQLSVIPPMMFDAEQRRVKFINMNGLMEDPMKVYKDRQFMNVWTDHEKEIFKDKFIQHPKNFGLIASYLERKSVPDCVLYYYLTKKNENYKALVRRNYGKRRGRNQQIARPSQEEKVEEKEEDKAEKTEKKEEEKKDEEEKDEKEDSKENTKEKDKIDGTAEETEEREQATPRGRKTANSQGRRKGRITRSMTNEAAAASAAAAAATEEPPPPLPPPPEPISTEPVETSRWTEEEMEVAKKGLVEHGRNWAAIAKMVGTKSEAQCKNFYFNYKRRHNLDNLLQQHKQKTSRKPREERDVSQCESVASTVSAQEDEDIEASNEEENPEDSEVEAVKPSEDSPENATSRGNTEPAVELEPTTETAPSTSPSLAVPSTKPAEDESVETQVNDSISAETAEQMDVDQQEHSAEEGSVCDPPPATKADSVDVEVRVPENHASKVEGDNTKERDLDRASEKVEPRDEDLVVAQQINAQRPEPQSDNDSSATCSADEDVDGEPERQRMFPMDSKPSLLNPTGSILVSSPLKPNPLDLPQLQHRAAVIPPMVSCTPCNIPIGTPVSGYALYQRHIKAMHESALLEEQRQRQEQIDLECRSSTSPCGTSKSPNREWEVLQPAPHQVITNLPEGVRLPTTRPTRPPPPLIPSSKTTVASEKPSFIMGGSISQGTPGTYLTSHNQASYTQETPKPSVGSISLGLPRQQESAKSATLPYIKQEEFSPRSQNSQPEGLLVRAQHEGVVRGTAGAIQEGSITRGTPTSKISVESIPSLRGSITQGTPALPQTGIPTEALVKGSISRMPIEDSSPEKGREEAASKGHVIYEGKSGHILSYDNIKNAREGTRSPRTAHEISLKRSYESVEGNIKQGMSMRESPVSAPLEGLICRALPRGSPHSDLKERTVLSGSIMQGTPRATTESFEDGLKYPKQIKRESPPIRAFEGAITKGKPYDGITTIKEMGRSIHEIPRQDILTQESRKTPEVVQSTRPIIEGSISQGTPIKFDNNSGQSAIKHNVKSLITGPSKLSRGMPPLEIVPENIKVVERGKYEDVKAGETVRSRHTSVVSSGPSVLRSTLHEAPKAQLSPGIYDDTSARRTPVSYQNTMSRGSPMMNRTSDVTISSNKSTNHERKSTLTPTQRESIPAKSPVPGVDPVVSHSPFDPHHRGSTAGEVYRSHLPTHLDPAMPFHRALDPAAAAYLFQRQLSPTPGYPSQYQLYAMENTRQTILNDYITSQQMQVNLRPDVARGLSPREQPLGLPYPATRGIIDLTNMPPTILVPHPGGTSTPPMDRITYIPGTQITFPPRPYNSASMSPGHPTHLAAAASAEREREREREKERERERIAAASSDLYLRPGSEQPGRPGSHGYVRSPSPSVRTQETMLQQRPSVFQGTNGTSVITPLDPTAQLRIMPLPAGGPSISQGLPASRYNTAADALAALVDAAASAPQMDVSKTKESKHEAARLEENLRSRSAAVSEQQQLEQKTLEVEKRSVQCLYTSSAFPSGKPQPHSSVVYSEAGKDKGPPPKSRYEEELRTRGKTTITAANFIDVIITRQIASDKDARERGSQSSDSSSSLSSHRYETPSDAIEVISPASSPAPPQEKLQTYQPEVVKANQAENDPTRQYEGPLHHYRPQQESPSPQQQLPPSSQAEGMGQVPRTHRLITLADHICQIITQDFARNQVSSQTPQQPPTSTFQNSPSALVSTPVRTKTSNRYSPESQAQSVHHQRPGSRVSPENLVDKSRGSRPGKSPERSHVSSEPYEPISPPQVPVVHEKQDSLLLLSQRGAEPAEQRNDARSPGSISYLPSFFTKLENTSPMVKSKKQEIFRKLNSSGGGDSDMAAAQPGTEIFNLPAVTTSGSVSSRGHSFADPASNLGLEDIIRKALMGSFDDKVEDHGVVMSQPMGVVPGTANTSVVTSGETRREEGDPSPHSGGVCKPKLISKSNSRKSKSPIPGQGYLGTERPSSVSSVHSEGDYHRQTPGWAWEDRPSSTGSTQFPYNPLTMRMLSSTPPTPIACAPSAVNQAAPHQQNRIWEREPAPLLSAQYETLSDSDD

Jurkat [8] = assay: Cell cycle arrest in human Jurkat cells assessed as accumulation at sub-G1 phase at 1 uM after 24 hrs by FITC/propidium iodide staining-based FACS flow cytometric analysis (reference value: 6.8%); format: functional; outline: as §1
Cytochrome P450 3A4 = Cytochrome P450 3A4 (Homo sapiens, UniProt P08684); assay: Inhibition of CYP3A4 (unknown origin) using vivid red as substrate; format: ADME
Sequence of Cytochrome P450 3A4 (P08684 whole entry): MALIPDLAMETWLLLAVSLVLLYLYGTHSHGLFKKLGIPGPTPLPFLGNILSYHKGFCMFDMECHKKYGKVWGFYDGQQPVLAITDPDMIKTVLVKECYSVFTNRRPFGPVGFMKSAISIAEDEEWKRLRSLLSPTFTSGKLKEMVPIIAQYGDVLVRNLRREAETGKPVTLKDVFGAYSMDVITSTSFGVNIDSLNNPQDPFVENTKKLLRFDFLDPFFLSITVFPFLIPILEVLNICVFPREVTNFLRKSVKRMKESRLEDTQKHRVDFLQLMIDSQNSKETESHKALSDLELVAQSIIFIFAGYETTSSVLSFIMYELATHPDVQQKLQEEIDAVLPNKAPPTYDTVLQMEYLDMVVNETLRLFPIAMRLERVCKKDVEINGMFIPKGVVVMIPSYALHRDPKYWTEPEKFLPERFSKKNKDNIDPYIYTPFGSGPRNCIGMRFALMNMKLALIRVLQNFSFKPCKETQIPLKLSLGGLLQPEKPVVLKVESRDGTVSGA

Histone deacetylase 8 = molecular target: T1, Histone deacetylase 8 (Homo sapiens, UniProt Q9BY41); assay: Inhibition of recombinant HDAC8 (unknown origin) expressed in Escherichia coli BL21 using MAL as substrate incubated for 15 mins prior to substrate addition measured after 60 mins by fluorescence plate reader analysis
T1 sequence (Q9BY41 whole entry): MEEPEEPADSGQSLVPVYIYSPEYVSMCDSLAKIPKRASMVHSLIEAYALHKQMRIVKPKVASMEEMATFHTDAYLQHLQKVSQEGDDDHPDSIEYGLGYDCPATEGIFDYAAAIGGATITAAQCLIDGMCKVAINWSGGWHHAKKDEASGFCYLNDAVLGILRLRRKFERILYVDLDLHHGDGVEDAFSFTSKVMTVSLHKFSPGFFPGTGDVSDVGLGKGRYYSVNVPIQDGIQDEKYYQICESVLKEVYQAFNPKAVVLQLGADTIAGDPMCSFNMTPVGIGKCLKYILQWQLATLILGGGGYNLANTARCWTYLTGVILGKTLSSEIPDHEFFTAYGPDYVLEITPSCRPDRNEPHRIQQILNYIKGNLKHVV

[9] = Kinetic solubility of the compound; format: physicochemical; details: read-out: Kinetic_solubility
Outline: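 Solubility was measured by chemiluminescent nitrogen detection.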

[10] = Octanol-water partition coefficient, log p of the compound; format: physicochemical
Jurkat [11] = assay: Induction of apoptosis in human Jurkat cells assessed as PARP cleavage at 1 to 10 uM after 24 hrs by Western blot analysis; format: functional, cell-based
A549 = assay: Cytotoxicity against human A549 cells assessed as growth inhibition by measuring cellular ATP level after 72 hrs by cell-titer glo assay; format: functional, cell-based; details: A549, 72 h

inhibition [1]: Active | IC50 (Histone deacetylase 2): 0.085 µM | Papp [4]: 51 ×10⁻⁶ cm/s | IC50 (Histone deacetylase 1): 0.93 µM | logD [6]: 4.24 | IC50 (Cytochrome P450 2C9): 16 µM | IC50 (Cytochrome P450 2C19): 32 µM | IC50 [7]: 0.012 µM | IC50 (Cytochrome P450 3A4): 25 µM | IC50 (Histone deacetylase 8): 4.1 µM | solubility kinetic [9]: 239 µM (≈ 96.2 µg/mL) | logP [10]: 4.65
Structure (SMILES): Nc1ccccc1NC(=O)c1ccc(CNC2=N[C@@H](c3ccccc3)CS2)cc1
Activity (HeLa): inactive | IC50 (MCF7): 5.43 µM | Activity (Jurkat [2]): 35.1% | Activity (Jurkat [3]): 9.1% | Activity (Jurkat [5]): 28.5% | IC50 (DU-145): 6.4 µM | Activity (Jurkat [8]): 36.6% | Activity (Jurkat [11]): Active | IC50 (A549): 5.78 µM
